For data set [1], the system named is MCF7. The experiment in a line: Antitumor activity against human MCF7 cells xenografted in NIH-3 mouse assessed as reduction in tumor volume at 16 mg/kg, po for 29 days relative to control. The data set is classed as functional. Particulars: MCF7, 696 h. The method in brief:
(§1)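 MCF-7 cells (5x10^6 in 100μl PBS) injected intraperitoneally into NIH-III nude mice; after tumor induction, groups of n=10 dosed orally daily for 29 days at 8 or 16 mg/kg/day in 1% carboxymethyl cellulose (vehicle controls). Tumor diameter by vernier calipers every third day; volume = π/6×d³ (d mean diameter).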

The next data set is described as follows: in vitro. The note with it: human, MCF10A cells versus.
In data set [2] the test system is MDA-MB-231. In words: Cell cycle arrest in human […] cells assessed as accumulation at G2 phase at 2.5 uM by propidium iodide staining by FACS analysis (reference value: 22.74%). Format: functional. For orientation: In flow cytometry, cells or beads pass a laser one at a time.
The test system of data set [3] is MDA-MB-231. In words: Antiproliferative activity against human […] cells assessed as growth recovery treated up to 5 uM for 24 hrs followed by maintained in drug free medium for 72 hrs by MTT assay. Format: functional. In general terms: Tetrazolium assays rely on reduction of a dye to a coloured formazan, in cell work by metabolically active cells.

Data set [4] deals with MDA-MB-231. The experiment in a line: Cell cycle arrest in human […] cells assessed as accumulation at G1 phase at 5 uM by propidium iodide staining by FACS analysis (reference value: 63.74%). Format: functional.
The subject of data set [5] is MCF7. The experiment in a line: Antiproliferative activity against human […] cells assessed as growth recovery treated up to 5 uM for 24 hrs followed by maintained in drug free medium for 72 hrs by MTT assay. Format: functional.
Data set [6] in a line: Safety index, ratio of IC50 for human MCF10A cells to EC50 for human ER-positive MDA-MB-231 cells. Particulars: MCF10A cells versus.
Data set [7] in a line: Safety index, ratio of IC50 for human MCF10A cells to EC50 for human SW620 cells. The data set is classed as toxicity, cell-based, SW-620. The note with it: MCF10A cells versus SW620 cells, read-out: Ratio IC50/EC50. The method in brief: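 Safety index is the IC50 in the normal cells divided by the EC50 in the cancer cells. Both values come from MTT assays: cells in DMEM with 10% FBS, serum-starved 4 h, then exposed to compound across a 100nM-50µM dose range with 0.1% DMSO as vehicle control.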

The subject of data set [8] is MCF7. The experiment in a line: Antiproliferative activity against human ER-negative MCF7 cells after 24 hrs by MTT assay. The data set is classed as functional, cell-based. The note with it: mcf7.
Data set [9] has as its system MDA-MB-231. The experiment in a line: Inhibition of CDC42 protein expression in human MDA-MB-231 cells at 1 uM after 24 hrs by ELISA. The data set is classed as functional, cell-based. The gist of the method:
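MDA-MB-231 cells treated at 1µM for 24 h. CDC42 protein measured with a G-LISA ELISA kit.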
A general note: An ELISA detects its analyte on a solid surface through an enzyme-linked reagent.

The target of data set [10] is Proto-oncogene tyrosine-protein kinase Src (Homo sapiens) (UniProt P12931). The experiment in a line: Inhibition of cSRC (unknown origin) at 10 uM. The gist of the method:
(§2)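 Cell-free kinase profiling was run as a standard 33P-ATP-based in vitro kinase assay.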

The subject of data set [11] is MDA-MB-231. In words: Inhibition of basal cell migration in human MDA-MB-231 cells assessed as […] at 1 uM after 24 hrs by wound healing assay. Format: functional, cell-based.
The test system of data set [12] is MCF7. In words: Antitumor activity against human MCF7 cells xenografted in NIH-3 mouse assessed as effect on tumor volume at 8 mg/kg, po for 29 days relative to control. Format: functional, organism-based. Also on record: dose 8 mg/kg. The gist of the method:
as §1

Data set [13] deals with Mitogen-activated protein kinase; ERK1/ERK2 (Homo sapiens) (UniProt P27361+P28482). The experiment in a line: Inhibition of basal level ERK1/2 phosphorylation in human MDA-MB-231 cells at 1 uM by ELISA. The data set is classed as cell-based.
Chain of Mitogen-activated protein kinase; ERK1/ERK2 (Homo sapiens) (P27361 whole entry, looked up): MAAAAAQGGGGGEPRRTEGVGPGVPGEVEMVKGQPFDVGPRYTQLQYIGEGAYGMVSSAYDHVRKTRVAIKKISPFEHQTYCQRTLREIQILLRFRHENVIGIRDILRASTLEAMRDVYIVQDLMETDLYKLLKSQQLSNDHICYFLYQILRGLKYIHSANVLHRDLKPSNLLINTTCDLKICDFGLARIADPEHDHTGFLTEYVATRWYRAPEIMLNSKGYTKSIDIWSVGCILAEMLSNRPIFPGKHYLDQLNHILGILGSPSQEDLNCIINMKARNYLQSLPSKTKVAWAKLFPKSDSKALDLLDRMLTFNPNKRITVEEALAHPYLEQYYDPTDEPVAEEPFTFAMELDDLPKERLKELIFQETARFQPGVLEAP
Chain of Mitogen-activated protein kinase; ERK1/ERK2 (Homo sapiens) (P28482 whole entry, looked up): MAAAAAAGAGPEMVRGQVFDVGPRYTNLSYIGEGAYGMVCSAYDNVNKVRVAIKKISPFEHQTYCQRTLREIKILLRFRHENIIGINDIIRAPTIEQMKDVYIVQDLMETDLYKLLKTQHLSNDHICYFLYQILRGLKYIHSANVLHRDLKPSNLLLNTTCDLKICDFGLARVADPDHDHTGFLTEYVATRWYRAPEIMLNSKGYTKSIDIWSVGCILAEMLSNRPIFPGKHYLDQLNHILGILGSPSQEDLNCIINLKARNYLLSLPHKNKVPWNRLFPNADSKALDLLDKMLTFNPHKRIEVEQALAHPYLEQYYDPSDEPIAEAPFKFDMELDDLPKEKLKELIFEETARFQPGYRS
In data set [14] the test system is MCF7. The experiment in a line: Antitumor activity against human MCF7 cells xenografted in NIH-3 mouse assessed as large area of stroma/deletion of epithelial cells at 16 mg/kg, po for 25 days. Format: functional, organism-based. Also on record: dose 16 mg/kg.
Data set [15] concerns MDA-MB-231. The experiment in a line: Inhibition of EGF-induced cell migration in human MDA-MB-231 cells assessed as decrease in number of cells toward free space at 1 uM after 24 hrs by wound healing assay. Format: functional, cell-based. The method in brief: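 Confluent MDA-MB-231 monolayers scratch-wounded, washed and treated at 1μM in serum-free medium ± EGF (100ng/ml) for 24 h. Wound closure measured as distances in six random fields at 10×.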

The target of data set [16] is Epidermal growth factor receptor (Homo sapiens) (UniProt P00533). In words: Inhibition of EGF-induced EGFR phosphorylation at Tyr992 in human MDA-MB-231 cells at 1 uM by ELISA. Format: cell-based.
Chain of Epidermal growth factor receptor (Homo sapiens) (P00533 whole entry): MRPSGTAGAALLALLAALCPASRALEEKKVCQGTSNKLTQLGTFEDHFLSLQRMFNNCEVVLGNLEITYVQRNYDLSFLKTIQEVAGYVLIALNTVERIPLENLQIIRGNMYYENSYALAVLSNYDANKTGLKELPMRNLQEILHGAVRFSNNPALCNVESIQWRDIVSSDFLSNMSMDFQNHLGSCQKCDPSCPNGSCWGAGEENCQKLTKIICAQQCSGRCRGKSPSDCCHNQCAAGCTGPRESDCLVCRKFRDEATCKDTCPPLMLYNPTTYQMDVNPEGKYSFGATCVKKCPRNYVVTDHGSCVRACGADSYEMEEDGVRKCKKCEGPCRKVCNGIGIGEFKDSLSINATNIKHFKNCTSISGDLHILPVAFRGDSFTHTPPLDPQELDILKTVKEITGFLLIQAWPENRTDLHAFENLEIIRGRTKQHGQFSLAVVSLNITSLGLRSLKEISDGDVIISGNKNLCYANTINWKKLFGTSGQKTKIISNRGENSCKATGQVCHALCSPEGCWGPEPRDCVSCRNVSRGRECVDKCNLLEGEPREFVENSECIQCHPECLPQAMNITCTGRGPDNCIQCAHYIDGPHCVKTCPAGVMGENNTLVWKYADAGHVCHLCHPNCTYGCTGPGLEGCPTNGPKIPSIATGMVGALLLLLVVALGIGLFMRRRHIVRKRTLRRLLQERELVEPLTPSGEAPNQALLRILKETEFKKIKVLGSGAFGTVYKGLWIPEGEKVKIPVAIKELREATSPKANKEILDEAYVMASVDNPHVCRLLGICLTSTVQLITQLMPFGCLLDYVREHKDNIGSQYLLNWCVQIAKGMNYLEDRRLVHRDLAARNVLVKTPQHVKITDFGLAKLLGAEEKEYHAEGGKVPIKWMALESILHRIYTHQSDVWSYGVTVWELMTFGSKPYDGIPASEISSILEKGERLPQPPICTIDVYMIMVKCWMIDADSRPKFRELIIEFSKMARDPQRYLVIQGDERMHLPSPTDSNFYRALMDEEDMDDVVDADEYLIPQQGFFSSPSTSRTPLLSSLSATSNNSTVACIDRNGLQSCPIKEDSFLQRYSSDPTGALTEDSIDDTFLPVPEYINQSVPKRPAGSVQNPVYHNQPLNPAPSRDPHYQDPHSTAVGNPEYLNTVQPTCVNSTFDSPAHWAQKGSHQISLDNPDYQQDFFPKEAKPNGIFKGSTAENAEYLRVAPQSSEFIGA
For data set [17] the target is unchanged. In words: Inhibition of EGF-induced EGFR phosphorylation at Tyr1173 in human MDA-MB-231 cells at 0.1 uM by ELISA. Format: cell-based. The gist of the method: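 MDA-MB-231 cells pretreated 1 h in serum-free medium, then EGF-stimulated for 15 min and lysed. Equal lysate protein (Bradford) assayed by ELISA kits for p-EGFR (Tyr1068, Tyr845, Tyr1173) and p-HER2. Absorbance read at 450 nm, normalized to total EGFR or HER2.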

In data set [18] the target is High affinity 3',5'-cyclic-AMP phosphodiesterase 7A (Homo sapiens) (UniProt Q13946). In words: Inhibition of PDE7A (unknown origin) activity at 1 to 10 uM. The gist of the method: (§3)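 Recombinant PDE isoform activity was read by fluorescence polarization. A binding reagent complexes with the nucleotide monophosphate that the phosphodiesterase generates from cAMP/cGMP, and this raises the polarization of the labelled substrate. Reference standards were PDE1A3 10µM IBMX, PDE2A3 1nM BAY 60-7550, PDE3CAT 1µM cilostazol, PDE4CAT rolipram, PDE5CAT 0.1µM sildenafil, PDE7A […], PDE8A1 10µM BRL-50481, PDE9A1 1µM SB 36216 and PDE11A1 dipyridamole.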
Chain of High affinity 3',5'-cyclic-AMP phosphodiesterase 7A (Homo sapiens) (Q13946 whole entry, canonical isoform): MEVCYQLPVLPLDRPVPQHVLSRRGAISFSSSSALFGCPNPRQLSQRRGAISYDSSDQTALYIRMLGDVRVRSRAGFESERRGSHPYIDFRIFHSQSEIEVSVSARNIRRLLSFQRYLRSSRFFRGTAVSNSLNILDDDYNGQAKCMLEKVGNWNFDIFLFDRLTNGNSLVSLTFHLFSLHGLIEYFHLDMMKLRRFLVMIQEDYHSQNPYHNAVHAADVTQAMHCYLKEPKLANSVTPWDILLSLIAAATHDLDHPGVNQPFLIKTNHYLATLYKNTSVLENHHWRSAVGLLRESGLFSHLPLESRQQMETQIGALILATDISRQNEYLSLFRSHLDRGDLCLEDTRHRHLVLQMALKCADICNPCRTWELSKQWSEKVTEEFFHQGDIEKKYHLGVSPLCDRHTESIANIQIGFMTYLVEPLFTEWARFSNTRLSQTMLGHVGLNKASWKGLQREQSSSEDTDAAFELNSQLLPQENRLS

Data set [19] has as its system MDA-MB-231. In words: Inhibition of INS expression in human MDA-MB-231 cells at 5 uM by ELISA. Format: functional, cell-based.
Data set [20] concerns MDA-MB-231. In words: Inhibition of ALDH1 in human MDA-MB-231 cells at 5 to 20 uM after 8 days by FACS analysis. The data set is classed as functional, cell-based. The method in brief:
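ALDH1-positive MDA-MB-231 cells identified with Aldefluor reagent and quantified by flow cytometry.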

Data set [21] addresses cGMP-dependent 3',5'-cyclic phosphodiesterase (Homo sapiens) (UniProt O00408). The experiment in a line: Inhibition of PDE2A3 (unknown origin) activity at 1 to 10 uM. The method in brief:
as §3

Data set [22] has as its target Platelet-derived growth factor receptor alpha (Homo sapiens) (UniProt P16234). In words: Inhibition of PDGFRalpha (unknown origin) at 10 uM. The method in brief: as §2
Data set [23] concerns the target RAC-alpha serine/threonine-protein kinase (Homo sapiens) (UniProt P31749). In words: Inhibition of EGF-induced AKT phosphorylation in human MDA-MB-231 cells at 1 uM by ELISA. The data set is classed as cell-based.
In data set [24] the test system is MDA-MB-231. The experiment in a line: Antiinvasion activity in human MDA-MB-231 cells assessed as inhibition of FBS-induced cell invaded to matrigel coated invasion chamber at 1 uM after 24 hrs by Transwell invasion assay. The data set is classed as functional, cell-based.
Data set [25] deals with MDA-MB-231. The experiment in a line: Antiinvasion activity in human MDA-MB-231 cells assessed as inhibition of EGF-induced cell invaded to matrigel coated invasion chamber at 1 uM after 24 hrs by Transwell invasion assay. The data set is classed as functional, cell-based. The gist of the method: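 Transwell matrigel invasion (8 µm pore): cells at 1x10^5 cells/mL in 2% FBS medium in upper chamber; lower chamber medium with 1µM compound and EGF 100ng/ml; 24 h. Invaded cells on filter underside fixed, crystal-violet stained, counted in six random fields at 20×, dye dissolved in 0.1% SDS read at 540nm; triplicate chambers.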

SMILES strings stand for the structures. Calls of active or inactive are those of the source. The calls are words filed in the database; no cut-off is given here.

Chain of cGMP-dependent 3',5'-cyclic phosphodiesterase (Homo sapiens) (O00408 whole entry): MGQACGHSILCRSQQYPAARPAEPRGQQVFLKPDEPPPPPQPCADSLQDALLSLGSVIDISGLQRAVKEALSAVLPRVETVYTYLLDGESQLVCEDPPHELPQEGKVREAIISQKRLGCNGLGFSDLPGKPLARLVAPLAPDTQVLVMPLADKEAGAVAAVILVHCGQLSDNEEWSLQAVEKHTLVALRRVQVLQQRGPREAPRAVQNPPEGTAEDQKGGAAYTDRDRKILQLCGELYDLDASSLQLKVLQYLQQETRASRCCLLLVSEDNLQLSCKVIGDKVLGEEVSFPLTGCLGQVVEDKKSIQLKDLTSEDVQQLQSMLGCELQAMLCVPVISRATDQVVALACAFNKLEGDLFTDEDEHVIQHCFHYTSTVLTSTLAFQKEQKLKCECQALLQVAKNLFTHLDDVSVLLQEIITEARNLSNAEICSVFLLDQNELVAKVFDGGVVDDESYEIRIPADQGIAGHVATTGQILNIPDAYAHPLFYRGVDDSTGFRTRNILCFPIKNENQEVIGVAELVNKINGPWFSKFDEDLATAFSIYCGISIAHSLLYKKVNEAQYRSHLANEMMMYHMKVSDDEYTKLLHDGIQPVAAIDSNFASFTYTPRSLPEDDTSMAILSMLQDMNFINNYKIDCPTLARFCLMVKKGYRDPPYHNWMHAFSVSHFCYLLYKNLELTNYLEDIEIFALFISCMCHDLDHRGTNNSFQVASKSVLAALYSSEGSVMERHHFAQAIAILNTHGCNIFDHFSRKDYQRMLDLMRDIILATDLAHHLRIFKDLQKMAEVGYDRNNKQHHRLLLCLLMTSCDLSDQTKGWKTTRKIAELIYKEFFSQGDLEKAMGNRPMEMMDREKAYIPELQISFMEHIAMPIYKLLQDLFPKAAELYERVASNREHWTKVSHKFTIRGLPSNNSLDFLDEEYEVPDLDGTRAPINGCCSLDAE
Chain of Platelet-derived growth factor receptor alpha (Homo sapiens) (P16234 whole entry): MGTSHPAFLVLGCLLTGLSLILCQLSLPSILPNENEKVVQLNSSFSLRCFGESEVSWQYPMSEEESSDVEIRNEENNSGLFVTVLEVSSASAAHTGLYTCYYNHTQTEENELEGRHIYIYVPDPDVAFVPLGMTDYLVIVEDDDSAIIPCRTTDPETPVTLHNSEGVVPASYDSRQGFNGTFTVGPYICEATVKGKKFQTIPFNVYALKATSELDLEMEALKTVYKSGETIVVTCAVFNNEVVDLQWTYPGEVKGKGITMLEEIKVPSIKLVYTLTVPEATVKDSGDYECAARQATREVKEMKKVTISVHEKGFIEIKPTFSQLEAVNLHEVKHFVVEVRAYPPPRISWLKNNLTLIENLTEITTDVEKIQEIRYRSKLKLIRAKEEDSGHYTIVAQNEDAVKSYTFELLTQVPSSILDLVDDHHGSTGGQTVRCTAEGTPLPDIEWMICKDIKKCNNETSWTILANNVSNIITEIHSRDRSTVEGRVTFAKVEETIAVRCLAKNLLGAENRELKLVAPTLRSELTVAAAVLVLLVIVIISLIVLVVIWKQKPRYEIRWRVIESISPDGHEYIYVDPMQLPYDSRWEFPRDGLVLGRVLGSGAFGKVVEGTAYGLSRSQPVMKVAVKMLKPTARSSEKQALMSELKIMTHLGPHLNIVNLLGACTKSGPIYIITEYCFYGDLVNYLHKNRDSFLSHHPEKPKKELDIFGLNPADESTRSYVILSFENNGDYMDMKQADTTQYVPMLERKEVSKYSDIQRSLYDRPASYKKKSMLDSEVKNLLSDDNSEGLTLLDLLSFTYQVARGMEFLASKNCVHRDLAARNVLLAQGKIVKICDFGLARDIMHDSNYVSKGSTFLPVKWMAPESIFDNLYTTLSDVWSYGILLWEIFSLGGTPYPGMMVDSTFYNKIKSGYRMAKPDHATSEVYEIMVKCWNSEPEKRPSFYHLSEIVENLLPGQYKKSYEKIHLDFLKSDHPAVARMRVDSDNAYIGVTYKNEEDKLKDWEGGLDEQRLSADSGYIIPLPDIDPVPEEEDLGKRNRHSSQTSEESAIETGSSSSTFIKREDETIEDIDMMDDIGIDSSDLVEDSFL
Chain of Proto-oncogene tyrosine-protein kinase Src (Homo sapiens) (P12931 2-536 limits assumed): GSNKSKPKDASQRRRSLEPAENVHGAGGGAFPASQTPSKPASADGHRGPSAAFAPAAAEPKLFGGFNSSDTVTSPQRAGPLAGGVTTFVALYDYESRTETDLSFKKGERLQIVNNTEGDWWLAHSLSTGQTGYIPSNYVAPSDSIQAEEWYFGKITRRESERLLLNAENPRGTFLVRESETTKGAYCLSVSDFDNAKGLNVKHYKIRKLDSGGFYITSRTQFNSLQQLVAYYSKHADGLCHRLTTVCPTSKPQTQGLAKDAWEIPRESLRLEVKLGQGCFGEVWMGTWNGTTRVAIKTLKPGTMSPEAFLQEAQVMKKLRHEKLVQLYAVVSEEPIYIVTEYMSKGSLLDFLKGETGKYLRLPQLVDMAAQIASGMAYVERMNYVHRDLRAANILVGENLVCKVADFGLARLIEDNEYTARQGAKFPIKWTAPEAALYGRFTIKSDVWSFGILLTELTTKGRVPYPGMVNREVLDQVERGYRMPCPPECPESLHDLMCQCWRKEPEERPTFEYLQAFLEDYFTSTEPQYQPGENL

For the compound `CCN(CC)CCO/N=C(\c1ccc(SC)cc1)c1cccc2ccccc12.O=C(O)C(=O)O`, in the data set with MCF7 [1], the inhibition in vivo at 16 mg/kg is 50%. Moreover, the selectivity ratio in “in vitro” came to 16.6; in data set [6] it was 50; in [7] it was 2.2. Also, the Activity in the data set with MDA-MB-231 [2] came to 6.22%; in the data set on MDA-MB-231 [3], 20%; in the data set on MDA-MB-231 [4], 88%; in the data set on MCF7 [5] it was 50%. For the same compound, a half-maximal effect with MCF7 [8] (EC50) was put at 7.5 µM.
Consider `CCN(CC)CCO/N=C(\c1ccc(SC)cc1)c1cccc2ccccc12`, for which the inhibition result (in the data set with MDA-MB-231 [9]; in the data set with MDA-MB-231 [11]; in data set [13]; in the data set on MDA-MB-231 [15]; in [16]; in data set [17]) was “Active” throughout. Further, the inhibition result (with MDA-MB-231 [20]; in data set [23]; with MDA-MB-231 [25]) was “Active” each time. Besides, the inhibition result (in data set [10]; in the data set on MCF7 [12]; in data set [18]; in the data set with MDA-MB-231 [19]; in data set [21]; in [22]) was “inactive” throughout. For the same compound, the result with MCF7 [14] and in the data set with MDA-MB-231 [24] was Active.

Usually inhibition in vivo stands for the share of the control response that was lost under treatment. By EC50 is commonly meant the midpoint of the concentration-response curve. A higher EC50 goes with lower potency in that assay.

For the origin of these results see ChEMBL document CHEMBL3352791, “Thioaryl naphthylmethanone oxime ether analogs as novel anticancer agents” (J Med Chem, 2014).
